UBC9 SUMO inh: SUMOylation inhibition; AID 2006; P63279; HTRF SUMOylation assay, SAE1/SAE2 + UBC9, in vitro; actives 0.36% (n = 290,000); inhibition, % at 35 µM; in the data active = inhibition above about 50%, passing the limit was not always enough
Rin1-Abl PPI inh: inhibitors of human Rin1-Abl protein interaction | P00519+Q13671 | TR-FRET Rin1/Abl binding, biochemical | inhibition, % at 7.35 µM | actives 0.4% (n = 360,000) | AID 588664; in the data active = inhibition above about 5%, passing the limit was not always enough
RBBP9 inhibitor: blocks human serine hydrolase RBBP9; inhibition, % at 7.94 µM; O75884; recombinant RBBP9, FP-Rh probe fluorescence polarization; actives 0.2% (n = 220,000);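 active = inhibition above the campaign mean of all tested compounds plus 3 SD, cut at about 14% in these data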;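 also: plate controls were DMSO wells with RBBP9 for no effect and wells lacking RBBP9 protein for full effect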
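System: RBBP9 protein / Buffer or medium: Tris/NaCl buffer pH 8.0 with 0.1% Pluronic / Probe or stimulus: Serine-hydrolase probe FP-Rh, 375 nM pre-mixing / Dosing: 7.94 µM single dose, 0.794% DMSO / Times: enzyme-compound preincubation 30 min, then probe labeling 45 min, 25 °C / Technique: fluorescence polarization (mP), excitation 525 nm, emission 598 nm / Replication: singlicate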
UBC13 polyUb: inhibitors of human UBC13 polyubiquitin chain formation. TR-FRET. actives 0.47% (n = 330,000). inhibition, % at 20 µM; in the data active = inhibition above about 45%, passing the limit was not always enough
ALR inh: human ALR oxidase inhibition via reduced H2O2. inhibition, % (test concentration not listed). P55789. purified ALR, DTT oxidation, H2O2 HRP-luminol luminescence. actives 3.8% (n = 290,000);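 active = mean replicate inhibition above about 79%, with every replicate also reaching it, limit read from the data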
PREPL inhibitor: human PREPL enzyme inhibition; Q4J6C6; recombinant PREPL, fluorescence polarization activity-based probe; inhibition, % at 5.96 µM; actives 0.68% (n = 320,000); AID 2751; in the data active = inhibition above about 43%;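 also: 0% = enzyme with DMSO and 100% = wells lacking enzyme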
Rin1 Abl conf: confirmation of inhibitors of human Rin1-Abl interaction; shares compounds with Rin1-Abl PPI inh; TR-FRET Rin1-Abl binding, purified proteins; inhibition, % at 7.35 µM; actives 49% (n = 1,300); AID 602124
GFP quencher: counter-screen for Rin1-Abl inhibitors: GFP fluorescence quenchers. shares compounds with Rin1-Abl PPI inh. inhibitors/quenchers counterscreen. inhibition, % at 6.75 µM. actives 8.5% (n = 1,300);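 also: ABL1-eGFP fusion protein alone without its partner RIN1-SBP; 0% = protein with vehicle and 100% = wells lacking protein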
GFP quench DR: counter-screen for Rin1-Abl inhibitors: GFP quenchers, dose response; 230 tested, under 10 active; GFP fluorescence interference/quenching counterscreen; AID 602182; shares compounds with Rin1-Abl PPI inh; IC50, µM; call rule not given here;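 also: ABL1-eGFP fusion protein alone without its RIN1 binding partner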
* hit, by the source's call. Only some compounds are listed: those with a hit (about 4.3% of all), similar ones and a draw of the others. Rule as the data show it, unless noted: active = inhibition above about 6.5%; inactive = the rest.

Screening O=C(O)CSCc1c(F)cccc1Cl returned UBC9 SUMO inh 12, Rin1-Abl PPI inh -1, RBBP9 inhibitor 3, UBC13 polyUb 3, ALR inh 1 and PREPL inhibitor 0.
Screening CN(CC(=O)Nc1ccc(Cl)cc1)C(=O)C1CCCC1 returned Rin1-Abl PPI inh 3 and UBC13 polyUb -8.
Screening Cn1c(=O)c2c(nc(NCc3ccco3)n2Cc2ccccc2Cl)n(C)c1=O returned UBC9 SUMO inh 5, Rin1-Abl PPI inh 7.1*, RBBP9 inhibitor -5, UBC13 polyUb -2, ALR inh 13, PREPL inhibitor 6, Rin1 Abl conf 6.7* and GFP quencher 0.
Cc1cc(NC(=O)c2ccccc2)sc1C was read as UBC9 SUMO inh -1, Rin1-Abl PPI inh -3, RBBP9 inhibitor -7, UBC13 polyUb -10, ALR inh 0 and PREPL inhibitor 3.
O=C(CSc1nncc2ccccc12)Nc1ccc(F)cc1 was read as UBC9 SUMO inh -6, Rin1-Abl PPI inh -2, UBC13 polyUb 3, ALR inh -7 and PREPL inhibitor 0.
Screening CCn1cc(C(=O)N[C@H](C(=O)NCCCN2CCOCC2)C(C)C)c(=O)c2cc3c(cc21)OCO3 returned UBC9 SUMO inh 8, Rin1-Abl PPI inh -1, UBC13 polyUb 1, ALR inh 0 and PREPL inhibitor 0.
CCCCC(=O)Nc1ccc(N2CCCC2)cc1 was read as Rin1-Abl PPI inh -11, RBBP9 inhibitor 0, UBC13 polyUb -7, ALR inh -5 and PREPL inhibitor 23.
`Cc1ccc(Nc2nc(N)nc(CSc3ncccn3)n2)cc1` gave UBC9 SUMO inh 9, Rin1-Abl PPI inh -2, RBBP9 inhibitor -7, UBC13 polyUb 2, ALR inh 48 and PREPL inhibitor -12.
CC(=O)Nc1cccc(C(=O)Nc2ccccc2C(=O)O)c1 was read as UBC9 SUMO inh 4, Rin1-Abl PPI inh 17*, RBBP9 inhibitor 4, UBC13 polyUb 2, ALR inh 0, PREPL inhibitor 5, Rin1 Abl conf -2 and GFP quencher 0.
For CCCc1cc(=O)[nH]c(SCC(=O)NC(=O)c2ccccc2)n1 the results were UBC9 SUMO inh 18, Rin1-Abl PPI inh 1, RBBP9 inhibitor -7, UBC13 polyUb 1, ALR inh -2 and PREPL inhibitor 4.
COc1cc(/C=N/NC(=O)CSc2ccccn2)ccc1OC(C)C was read as UBC9 SUMO inh 22, Rin1-Abl PPI inh 17*, RBBP9 inhibitor -9, UBC13 polyUb -1, ALR inh -6, PREPL inhibitor 1, Rin1 Abl conf 26*, GFP quencher 1 and GFP quench DR >68.
For CC1=C(C)/C(=N\OS(=O)(=O)c2ccc(C)cc2)C=CC1=O the results were UBC9 SUMO inh 11, Rin1-Abl PPI inh -4, RBBP9 inhibitor -4 and PREPL inhibitor 5.
CC(=O)Nc1ccc(CNc2nc(NCC3CC3)nc3ccsc23)cc1 was read as Rin1-Abl PPI inh 7.2*, Rin1 Abl conf 5 and GFP quencher -1.
O=C(O)c1cc(N2N=C(C(F)(F)F)/C(=C/C=C/c3ccco3)C2=O)ccc1Cl was read as UBC9 SUMO inh inconclusive, Rin1-Abl PPI inh 12*, RBBP9 inhibitor -4, Rin1 Abl conf 4 and GFP quencher 26*.
Screening COC(=O)c1ccc(C(=O)OC)c(NC(=O)CN2CCN(c3ccc(OC)cc3)CC2)c1 returned UBC9 SUMO inh 20, Rin1-Abl PPI inh 4, RBBP9 inhibitor 0, UBC13 polyUb -7, ALR inh -1 and PREPL inhibitor 33.
O=C(O)C1C(c2ccccc2)=C1c1ccc(Br)cc1 (centres undefined) was read as Rin1-Abl PPI inh 1.
`CC/C=C\[C@H](O)[C@H](O)C1=C(C)C(=O)[C@]2(O1)C(=O)N[C@@](OC)(C(=O)c1ccccc1)C2O` (some centres undefined) gave UBC9 SUMO inh 1, Rin1-Abl PPI inh -2, RBBP9 inhibitor -10, UBC13 polyUb -13, ALR inh -37 and PREPL inhibitor 6.
`COc1ccc(NC(=O)CN(C)C(=O)c2ccc3c(c2)CC(c2ccccc2)OC3=O)cc1` (centres undefined) gave Rin1-Abl PPI inh 8.1*, Rin1 Abl conf -2 and GFP quencher 0.
For Cc1ccc2cc3c(NC(=O)c4cccnc4)nn(C)c3nc2c1 the results were UBC9 SUMO inh 6, Rin1-Abl PPI inh 6.0*, RBBP9 inhibitor -3, UBC13 polyUb -9, ALR inh -8, PREPL inhibitor 24, Rin1 Abl conf 21* and GFP quencher 0.
For O=C(Nc1ccccc1N1CCCC1)c1ccc(Cl)cc1Cl the results were UBC9 SUMO inh -8, Rin1-Abl PPI inh 1, RBBP9 inhibitor -4, UBC13 polyUb -3, ALR inh 15 and PREPL inhibitor 6.
Cc1cc(C)nc(N(C#N)Cc2ccccc2)n1 was read as UBC9 SUMO inh -2, Rin1-Abl PPI inh 7.2*, RBBP9 inhibitor 1, UBC13 polyUb 2, ALR inh -10, PREPL inhibitor -6, Rin1 Abl conf -2 and GFP quencher 1.
CCn1nc(C)c(NC(=O)Nc2cccc(Cl)c2Cl)c1C was read as UBC9 SUMO inh 10, Rin1-Abl PPI inh 0, RBBP9 inhibitor -5, UBC13 polyUb -2, ALR inh 1 and PREPL inhibitor 8.
Cc1cccc(NC(=O)NCc2ccc3c(c2)cc(C)n3C)c1 was read as UBC9 SUMO inh -28, Rin1-Abl PPI inh 7.8*, RBBP9 inhibitor -4, UBC13 polyUb 18, PREPL inhibitor 15, Rin1 Abl conf -20 and GFP quencher -1.
`O=C(CCSc1nnc(-c2ccc(O)cc2)o1)N1CCOCC1` gave UBC9 SUMO inh 11, Rin1-Abl PPI inh 15*, RBBP9 inhibitor -2, UBC13 polyUb 0, ALR inh -6, PREPL inhibitor -3, Rin1 Abl conf 16* and GFP quencher -1.
Screening CC(C)(C)C(=O)OCc1nc(-c2ccc(C(F)(F)F)cc2)cs1 returned UBC9 SUMO inh -17, Rin1-Abl PPI inh 1, RBBP9 inhibitor -2, UBC13 polyUb -1, ALR inh -3 and PREPL inhibitor 1.
Screening O=C(CSc1nc2ccccc2c(=O)[nH]1)Nc1ccc(S(=O)(=O)N2CCCC2)cc1 returned UBC9 SUMO inh 5, Rin1-Abl PPI inh 8.9*, RBBP9 inhibitor -10, UBC13 polyUb -5, ALR inh 50, PREPL inhibitor 7, Rin1 Abl conf 5 and GFP quencher 2.
